In ChEMBL document CHEMBL1147142, “Novel 3-O-glycosyl-3-demethylthiocolchicines as ligands for glycine and gamma-aminobutyric acid receptors” (J Med Chem, 2007) one finds IC50 data, which are given here for seven compounds.

Holding throughout (format): cell membranes, Membrane
Assay [1] in a line: Displacement of [3H]muscimol from GABAA receptor in Sprague-Dawley rat spinal cord brainstem membranes.
Assay [2] can be described thus: Displacement of [3H]muscimol from GABAA receptor in Sprague-Dawley rat cerebral cortex membranes.
Assay [3] is described as follows: Displacement of [3H]strychnine from glycine receptor in rat spinal cord synaptosomal membranes. In outline: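 Rat spinal cord synaptosomal membranes (stored at -80 °C, used within 2 weeks; 0.2-0.4 mg protein per 1.2 mL) incubated 10 min at 4 °C with 2 nM [3H]strychnine plus increasing concentrations of competitor in 50 mM sodium-potassium phosphate, pH 7.1. Rapid glass-fiber filtration, 0.15 M NaCl rinse. Nonspecific binding with 0.1 mM unlabeled strychnine. Triplicate points; IC50 from mean of three independent curves.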

pIC50: −log10 of the molar value. Bounds are passed on as bounds.

For `COc1c(O[C@@H]2O[C@H](CO)[C@@H](O)[C@H](O)[C@H]2O)cc2c(c1OC)-c1ccc(SC)c(=O)cc1[C@@H](NC(C)=O)CC2` [THIOCOLCHICOSIDE], the pIC50 in assay [1] was 5.72; in assay [2], 5.47; in assay [3], 5.82.
The matching figures for `COc1c(O[C@@H]2O[C@H](CI)[C@@H](O)[C@H](O)[C@H]2O)cc2c(c1OC)-c1ccc(SC)c(=O)cc1[C@@H](NC(C)=O)CC2`: 5.10, 4.76 and less than 4.00.
Turning to `COc1c(O[C@@H]2O[C@H](C)[C@@H](O)[C@H](O)[C@H]2O)cc2c(c1OC)-c1ccc(SC)c(=O)cc1[C@@H](NC(C)=O)CC2`, the values for the pIC50 in assay [1], in assay [2] and in assay [3] were 5.46, 5.21 and 5.72, respectively.
In assay [3], `O=C1C[C@@H]2OCC=C3CN4CC[C@]56c7ccccc7N1[C@H]5[C@H]2[C@H]3C[C@H]46` [STRYCHNINE] showed a pIC50 of 7.85.
In turn, `NCC(=O)O` [GLYCINE] gave a pIC50 in assay [3] of 4.80.
Turning to `COc1c(O[C@@H]2O[C@H](CF)[C@@H](O)[C@H](O)[C@H]2O)cc2c(c1OC)-c1ccc(SC)c(=O)cc1[C@@H](NC(C)=O)CC2`, the values for the pIC50 in assay [1], in assay [2] and in assay [3] were 5.70, 5.42 and 5.89, respectively.
The matching figures for `COc1c(O[C@@H]2O[C@H](CN=[N+]=[N-])[C@@H](O)[C@H](O)[C@H]2O)cc2c(c1OC)-c1ccc(SC)c(=O)cc1[C@@H](NC(C)=O)CC2`: 5.09, 5.11 and 5.37.
